Source: PubChem (Sanford-Burnham Center for Chemical Genomics)
LMPTP inh = LMPTP (human) inhibition | P24666 | recombinant LMPTP-A, OMFP fluorogenic substrate, fluorescence intensity | inhibition, % at 20 µM | hit rate 0.22% among 360,000;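 active = compounds that cut the enzyme signal by at least half of the control window in the single-dose screen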;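 note: plate controls were DMSO wells with enzyme plus substrate for no effect and substrate without enzyme for full effect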
Target sequence (P24666 whole entry, looked up): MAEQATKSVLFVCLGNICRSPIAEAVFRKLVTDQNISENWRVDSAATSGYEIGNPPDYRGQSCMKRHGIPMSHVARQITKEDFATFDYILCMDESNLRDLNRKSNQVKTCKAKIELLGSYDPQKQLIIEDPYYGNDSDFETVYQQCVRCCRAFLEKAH
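material = LMPTP-A | quantity = 0.625 nM enzyme | reagent = OMFP substrate, 400 µM final | buffer or medium = Bis-Tris pH 6.0, DTT, detergent | detection = endpoint fluorescence intensity from OMFP dephosphorylation | dosing = single 20 µM dose | read-out basis = % inhibition relative to no-enzyme and uninhibited control wells | control set = no-enzyme and uninhibited controls | timing = 50 min at room temperature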
STEP block = inhibitors of human striatal-enriched phosphatase STEP; hit rate 0.25% among 360,000; AID 588621; inhibition, % at 20 µM; recombinant STEP, OMFP fluorogenic substrate, fluorescence;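 active = inhibition at 20 µM, scaled per plate between control wells, above about 37%, limit read from the data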;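 note: 0% = DMSO with enzyme and substrate and 100% = substrate only without enzyme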
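Test system: STEP tyrosine phosphatase / Reagent: OMFP at 25 µM / Doses: 20 µM, 1% DMSO / Read-out: percent inhibition scaled to no-enzyme and uninhibited-enzyme controls, plate-pattern corrected / Detection: FITC-channel fluorescence of OMFP product / Medium: Bis-Tris buffer pH 6.0, 2.5 mM DTT, 0.005% Tween 20 / Schedule: 20 min at room temperature, dark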
SUMO1 PPI mod = SUMO1-SIM interaction modulation; SUMO1 binding to a labelled peptide, TR-FRET, 1 h; AID 602429; inhibition, % at 20 µM; hit rate 0.33% among 360,000; in the data active = inhibition above about 37%
Target sequence (P63165 whole entry, looked up): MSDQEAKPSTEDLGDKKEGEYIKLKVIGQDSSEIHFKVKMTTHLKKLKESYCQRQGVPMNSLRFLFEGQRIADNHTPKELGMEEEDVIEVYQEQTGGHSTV
Scp-1 inhibitor = blocks human Scp-1 phosphatase activity; Q9GZU7; Recombinant Scp1, phosphopeptide, malachite green phosphate absorbance; inhibition, % at 20 µM; hit rate 0.88% among 340,000; AID 493091;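 active = inhibition above about 50% at 20 µM, limit read from the data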;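 note: plate controls were DMSO wells with enzyme for no effect and wells lacking enzyme for full effect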
Target sequence (Q9GZU7 76-261 limits assumed): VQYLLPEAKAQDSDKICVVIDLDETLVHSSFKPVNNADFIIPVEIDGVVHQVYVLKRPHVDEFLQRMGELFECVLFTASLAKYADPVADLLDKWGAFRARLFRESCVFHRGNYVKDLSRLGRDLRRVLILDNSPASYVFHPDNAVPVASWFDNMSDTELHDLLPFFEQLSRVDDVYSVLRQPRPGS
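Assay system: SCP-1 catalytic fragment, aa 76-261 | Buffer or medium: Tris acetate buffer pH 5.5 with MgCl2 and Tween-20 | Compound: One concentration, 20 µM, with 1.0% DMSO | Also added: Phospho 17-mer peptide substrate | Signal: Absorbance at 630 nm | Incubation: 45 min enzyme reaction at room temperature | Measure: % inhibition of SCP-1 phosphate liberation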
DNMT1 inh = inhibitors of human DNMT1; P26358; DNMT1 molecular beacon, Hinp1I cleavage, fluorescence; inhibition (reported as % activation of signal), % at 10 µM; hit rate 0.83% among 360,000; AID 588458; in the data active = inhibition above about 50%
DNMT1 interf DR = shows spectral interference in the DNMT1 beacon assay | AID 602382 | molecular beacon fluorescence, spectral interference counter-screen | 200 tested, under 10 active | IC50, µM | shares compounds with DNMT1 inh; call rule not given here
DNMT1 inh conf = confirmation of human DNMT1 inhibitors. shares compounds with DNMT1 inh. DNMT1 molecular beacon HinP1I cleavage, fluorescence. inhibition, % at 10 µM. hit rate 8% among 2,300. AID 602385;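 active = average inhibition of at least 30% in the single-concentration confirmation test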
DNMT1 interf = counter-screen for DNMT1 inhibitors: spectral interference; shares compounds with DNMT1 inh; DNMT1 molecular beacon spectral interference counterscreen, fluorescence 485/520; activation (fluorescence interference), % at 10 µM; hit rate 1% among 2,300; AID 602387;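 active = activation of at least 30% at 10 µM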;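 note: DNMT1 catalytic domain with a HinP1I cleavage step and a FAM/dabcyl DNA beacon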
* = called active by the depositor; / = not tested or not shown; ! = a repeat was not active. Hits are enriched below; roughly 1.7% of the tested compounds scored in any of these assays.

SMILES | LMPTP inh | STEP block | SUMO1 PPI mod | Scp-1 inhibitor | DNMT1 inh | DNMT1 inh conf | DNMT1 interf | others
CCN1C(=NCCN2CCOCC2)N[C@@H](c2ccccc2)C(C(=O)OC)=C1C | 0 | 0 | 2 | 6 | 3 | / | /
CN(C)c1ccc(S(=O)(=O)N(C)C)cc1NC(=O)Cc1cccc2ccccc12 | 3 | 1 | 0 | -1 | -2 | / | /
C/C(=N\NC(=O)c1ccncc1)c1ccc(N2CCOCC2)cc1 | 0 | -3 | -6 | 4 | -3 | / | /
COc1ccc2nc(C)cc(Nc3ccc(N4CCOCC4)cc3)c2c1 | 3 | 3 | 3 | -1 | 43 | / | /
CCc1ccc([C@@H]2CC(=O)[C@@H]3CN(S(=O)(=O)c4ccc(Cl)cc4)[C@H](c4ccc(C)cc4)C[C@@H]3N2S(=O)(=O)c2ccc(C)cc2)cc1 | 1 | 0 | 1 | / | 9 | / | /
Cc1ccc(S(=O)(=O)N2[C@@H](CO)CO[C@H]2CC(=O)c2ccccc2)cc1 | 0 | / | 3 | / | / | / | /
C=CC[C@@H](CC(=O)N[C@@H](CO)Cc1ccccc1)C(=O)N[C@H](COC(=O)[C@@H](CC=C)Cc1ccc(F)cc1)Cc1ccccc1 | -1 | 0 | 4 | -5 | 62* | 0 | 1
CS(=O)(=O)N1Cc2cc(C(=O)NCC3CC3)nc(-c3cccc(-c4cccnc4)c3)c2[C@H]1CCO | 1 | / | 0 | / | / | / | /
O=C(c1ccc(=O)oc1)N1CCCc2ccccc21 | 2 | 13 | 12 | 43 | 105* | 10 | -4
Cc1ccccc1NC(=O)COC(=O)/C=C/c1cn(-c2ccccc2)nc1-c1cccnc1 | 1 | 5 | 1 | 4 | 52* | 1 | -4
COc1cc2oc(=O)cc(-c3ccc(-c4ccc(OC(F)(F)F)cc4)cc3)c2c(OC)c1OC | 13 | 3 | 4 | -8 | 61* | 0 | 1
COc1cc(NS(=O)(=O)c2ccc(NC(=S)NC(=O)/C=C/c3ccco3)cc2)ncn1 | 5 | 5 | 48* | 49 | 98* | 82* | -3 | DNMT1 interf DR=>99
COc1ccccc1C(=O)Nc1sc2c(c1C(=O)NCc1ccco1)CCCC2 | 0 | -2 | -2 | -10 | 51* | -1 | -4
CCCCCn1c(=NC(C)=O)c(C#N)cc2c(=O)n3ccccc3nc21 | 18 | 0 | -12 | 2 | 78* | 2 | 2
O=C(NCCc1ccccc1O)c1cc2c(cc1[N+](=O)[O-])OCO2 | -1 | -2 | -33 | 0 | 43 | 1 | 5
CCCCc1cc(=O)oc2cc(C)c(CN3CCCC3)c(O)c12 | 3 | -2 | 27 | 0 | 96* | 3 | 7
COc1ccccc1NS(=O)(=O)c1cccc(C(=O)N/N=C/c2ccc3c(c2)OCCO3)c1 | 1 | 1 | 2 | 2 | -5 | / | /
COc1ccccc1N1C(=O)c2cccnc2C1=O | 0 | -3 | -13 | -6 | -1 | / | /
O=C(COc1ccccc1[N+](=O)[O-])Nc1ccc(NC(=O)c2cc3ccccc3o2)cc1 | 20 | 13 | 35 | 29 | 59* | 2 | -4
CN1CCCC1CCNc1ccc2c(=O)c3ccccc3oc2c1 (stereo unspecified) | 3 | 6 | -2 | 4 | 17 | / | /
COC(=O)c1sccc1NC(=O)c1cc(-c2ccc(C)cc2)nc2ccccc12 | 1 | -1 | 0 | 0 | 8 | / | /
OC[C@@H]1[C@@H](c2ccc(Cl)cc2)C(c2ccc(F)cc2)=NN1c1ccccc1 | 5 | -6 | 7 | -7 | -19 | / | /
COc1ccc(CCn2c(N)c(C(=O)NCc3ccco3)c3nc4ccccc4nc32)cc1OC | 5 | 3 | 44* | -5 | 54* | 9 | 9
O=C(CSc1c2c(nc3ccccc13)CCCC2)NCc1ccco1 | -1 | 0 | -2 | -1 | 0 | / | /
O=C(COC(=O)Cc1ccc(S(=O)(=O)N2CCOCC2)s1)Nc1ccc([N+](=O)[O-])cc1 | 2 | 3 | -22 | 29 | 6 | / | /
SMILES | LMPTP inh | STEP block | SUMO1 PPI mod | Scp-1 inhibitor | DNMT1 inh | DNMT1 inh conf | DNMT1 interf | others
NS(=O)(=O)c1ccc(NC(=O)COC(=O)c2ccc([N+](=O)[O-])s2)cc1 | 0 | -2 | 10 | -4 | 70* | 70* | -2 | DNMT1 interf DR=>99
CC(=O)NC(c1ccccc1)c1nc(/C=C/c2ccccc2)cs1 (stereo unspecified) | 1 | -1 | -21 | / | -6 | / | /
Cc1cccc(CNC(=O)c2sc(=O)n(Cc3c(C)cccc3C)c2C)c1 | 3 | -1 | 4 | / | -3 | / | /
Cc1ccc(C(CCN(Cc2ccccc2)C(=O)c2ccco2)c2ccco2)cc1 (stereo unspecified) | 5 | 2 | 3 | 10 | 56* | 17 | -1
CC(=O)Nc1ccc(CNc2nc3cc(-c4cccc(C(F)(F)F)c4)sc3c(=O)n2C)cc1 | 5 | 0 | -10 | / | 61* | 5 | 7
COc1cccc(-n2c([S-])c(C(=O)Nc3ccc(S(=O)(=O)N4CCOCC4)cc3)[n+]3cc(C(N)=O)ccc23)c1 | 7 | 1 | -22 | -8 | -13 | / | /
CCCC(=O)c1ccc(OCc2cn(CC(=O)c3ccc(O)cc3)nn2)cc1 | -1 | -1 | 0 | -5 | 52* | 3 | -1
CC(=O)N(CCCCN1C(=O)c2ccccc2C1=O)c1ccc(C)cc1 | -1 | 3 | 27 | -7 | 4 | / | /
CN(C)c1ccc(NC(=O)CN2CCc3ccccc3C2)cc1 | 3 | 1 | 4 | -4 | 0 | / | /
COc1cccc(NC(=O)CSc2nnc(Cc3cccn3C)n2-c2ccc(F)cc2)c1 | 0 | -1 | -9 | 0 | 76* | 3 | 5
O=C(c1ccc(=O)[nH]c1)N1CCCc2ccccc21 | 3 | -2 | 2 | -4 | 0 | / | /
CCNC(=S)N1CCN(Cc2ccccc2)CC1 | -3 | 1 | 0 | -6 | -3 | / | /
CCOC(=O)[C@]12CCCC=C1N(Cc1cccc3ccccc13)C(=O)[C@H](CC(=O)NCc1cccs1)C2 | 3 | / | 3 | / | / | / | /
CCCCn1c(=NC(C)=O)c(C#N)cc2c(=O)n3cccc(C)c3nc21 | 9 | 9 | -4 | 11 | 64* | 0 | 2
O=C(c1ccc(Cl)cc1)C1CCN(C(=O)c2ccccc2)CC1 | 0 | 0 | 5 | -7 | 89* | 0 | 3
Oc1c(Cl)cc(Cl)cc1CNc1nccs1 | 0 | -2 | 26 | -5 | -1 | / | /
